Results taken from publication PMC2937276 (Molecular cancer therapeutics, 2010).

What was measured:
GBM culture 2414 = assay: XTT cell proliferation assay; type: cell-based, Mouse; conditions: mouse GBM culture 2414; 36 hours; mean of three experiments ± SD
In short: (§1)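 Primary human or mouse GBM cultures (DMEM, 10% FBS) were seeded at 5000 cells per 96-well well. Cells were cultured with test compound or vehicle for 36 h. Proliferation was read by XTT assay in quadruplicate. IC50 came from nonlinear-regression curve fitting.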

GBM culture 46 = assay: XTT cell proliferation assay; type: cell-based, Mouse; conditions: mouse GBM culture 46; 36 hours; mean of three experiments ± SD
In short: as §1

GBM culture 69 = assay: XTT cell proliferation assay; type: cell-based, Mouse; conditions: mouse GBM culture 69; 36 hours; mean of three experiments ± SD
In short: as §1

GBM culture 42 = assay: XTT cell proliferation assay; type: cell-based, Mouse; conditions: mouse GBM culture 42; 36 hours; mean of three experiments ± SD
In short: as §1

GBM culture 2736 = assay: XTT cell proliferation assay; type: cell-based, Mouse; conditions: mouse GBM culture 2736; 36 hours; mean of three experiments ± SD
In short: as §1

GBM culture GBM-1 = assay: XTT cell proliferation assay; type: cell-based, Mouse; conditions: mouse GBM culture GBM-1; 36 hours; mean of three experiments ± SD
In short: as §1

GBM culture 41 = assay: XTT cell proliferation assay; type: cell-based, Mouse; conditions: mouse GBM culture 41; 36 hours; mean of three experiments ± SD
In short: as §1

GBM culture GBM-2 = assay: XTT cell proliferation assay; type: cell-based, Mouse; conditions: mouse GBM culture GBM-2; 36 hours; mean of three experiments ± SD
In short: as §1

GBM culture 2000 = assay: XTT cell proliferation assay; type: cell-based, Mouse; conditions: mouse GBM culture 2000; 36 hours; mean of three experiments ± SD
In short: as §1

GBM culture 2227 = assay: XTT cell proliferation assay; type: cell-based, Mouse; conditions: mouse GBM culture 2227; 36 hours; mean of three experiments ± SD
In short: as §1

GBM culture 2231 = assay: XTT cell proliferation assay; type: cell-based, Mouse; conditions: mouse GBM culture 2231; 36 hours; mean of three experiments ± SD
In short: as §1

GBM culture 2415 = assay: XTT cell proliferation assay; type: cell-based, Mouse; conditions: mouse GBM culture 2415; 36 hours; mean of three experiments ± SD
In short: as §1

GBM culture 102 = assay: XTT cell proliferation assay; type: cell-based, Mouse; conditions: mouse GBM culture 102; 36 hours; mean of three experiments ± SD
In short: as §1

GBM culture 103 = assay: XTT cell proliferation assay; type: cell-based, Mouse; conditions: mouse GBM culture 103; 36 hours; mean of three experiments ± SD
In short: as §1

GBM culture GBM15 = assay: XTT cell proliferation assay; type: cell-based, Human; conditions: human GBM culture GBM15; 36 hours; mean of three experiments ± SD
In short: as §1

GBM culture GBM43 = assay: XTT cell proliferation assay; type: cell-based, Human; conditions: human GBM culture GBM43; 36 hours; mean of three experiments ± SD
In short: as §1

GBM culture GBM39 = assay: XTT cell proliferation assay; type: cell-based, Human; conditions: human GBM culture GBM39; 36 hours; mean of three experiments ± SD
In short: as §1

GBM culture GBM59 = assay: XTT cell proliferation assay; type: cell-based, Human; conditions: human GBM culture GBM59; 36 hours; mean of three experiments ± SD
In short: as §1

GBM culture GBM6 = assay: XTT cell proliferation assay; type: cell-based, Human; conditions: human GBM culture GBM6; 36 hours; mean of three experiments ± SD
In short: as §1

GBM culture GBM12 = assay: XTT cell proliferation assay; type: cell-based, Human; conditions: human GBM culture GBM12; 36 hours; mean of three experiments ± SD
In short: as §1

GBM culture GBM22 = assay: XTT cell proliferation assay; type: cell-based, Human; conditions: human GBM culture GBM22; 36 hours; mean of three experiments ± SD
In short: as §1

GBM culture GBM8 = assay: XTT cell proliferation assay; type: cell-based, Human; conditions: human GBM culture GBM8; 36 hours; mean of three experiments ± SD
In short: as §1

[1] = in vivo
[2] = in clinical evaluation for various cancers; cited from earlier work

C=CCNC1=C2C[C@@H](C)C[C@H](OC)[C@H](O)[C@@H](C)/C=C(\C)[C@H](OC(N)=O)[C@@H](OC)/C=C\C=C(/C)C(=O)NC(=CC1=O)C2=O [17-AAG, 17-allylamino-17-demethoxygeldanamycin, reference compound]
IC50 (GBM culture 2414): 205 ± 13.1 nM | IC50 (GBM culture 46): 91.9 ± 1.4 nM | IC50 (GBM culture 69): 91 ± 4.3 nM | IC50 (GBM culture 42): 166 ± 24.9 nM | IC50 (GBM culture 2736): 381 ± 24.1 nM | IC50 (GBM culture GBM-1): 208 ± 9.6 nM | IC50 (GBM culture 41): 100 ± 5 nM | IC50 (GBM culture GBM-2): 1100 ± 119 nM | IC50 (GBM culture 2000): 345 ± 75.5 nM | IC50 (GBM culture 2227): 712 ± 54.4 nM | IC50 (GBM culture 2231): 737 ± 72 nM | IC50 (GBM culture 2415): 329 ± 50.1 nM | IC50 (GBM culture 102): 626.2 ± 6 nM | IC50 (GBM culture 103): 794 ± 28.7 nM | IC50 (GBM culture GBM15): 110 ± 13.4 nM | IC50 (GBM culture GBM43): 86.9 ± 2.3 nM | IC50 (GBM culture GBM39): 241.7 ± 1.2 nM | IC50 (GBM culture GBM59): 211 ± 11 nM | IC50 (GBM culture GBM6): 531.7 ± 5 nM | IC50 (GBM culture GBM12): 2580 ± 166 nM | IC50 (GBM culture GBM22): 4.67 ± 0.148 µM | IC50 (GBM culture GBM8): 8.01 ± 0.543 µM | accumulation in mouse brain ([1]; ip): rapidly declines to undetectable levels | Brain concentration ([1]; mouse): 2.6 ng/g | toxicity on exposure [2]: dose-limiting hepatotoxicity
